Yeast growth inh – reduces growth of yeast BB579 in restrictive medium. S. cerevisiae BB579 growth, OD615, 48 h. inhibition, % at 10 µM. 0.51% of 140,000 active. AID 804;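 active = inhibition above a set limit, 3 SD over the mean compound inhibition, cut at about 44% in these data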
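Test system: DeaD yeast strain BB579 / Buffer or medium: restrictive glucose-based CSMM-D medium / Doses: single 10 µM dose / Schedule: 4 h cell preincubation, 48 h compound exposure, 30 °C humidified / Technique: culture absorbance at 615 nm / Controls: amphotericin B positive control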
INS promoter inh – TRM-6 insulin promoter activity inhibition; TRM-6 cells, insulin promoter-eGFP reporter, imaging; reporter expression induced with tamoxifen; inhibition, % at 2 µM; 0.9% of 130,000 active; AID 1273;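 active = inhibition above the mean plus 3 SD, with well images judged a real hit on visual review, cut at about 60% in these data, passing the limit was not always enough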
Insulin prom up – MIN6 insulin promoter up-regulation; MIN6 insulin promoter-GFP reporter, high-content imaging; hits give high values; z-score at 5 µM; 0.3% of 190,000 active;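 active = z-score above 3 at 5 µM with at least 500 cells counted in the well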
RAM inhibit – inhibitors of the yeast RAM network. S. cerevisiae dse1pr::URA3 reporter, 5-FOA growth OD615, 2 d; analog-sensitive cbk1-as2 kinase mutant strain. inhibition, % at 50 µM. 1.8% of 190,000 active;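 active = inhibition above a set limit, 3 SD over mean compound inhibition, cut at about 8.4% in these data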;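 also: 0% = DMSO-only wells with no growth and 100% = 10 µM 1-NA-PP1 full growth; inhibition rescues growth on 5-FOA so higher OD means more RAM inhibition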
Yeast life ext – extends the lifespan of yeast. S. cerevisiae growth with nicotinamide, OD615; deaD strain in restrictive glucose medium. inhibition of the nicotinamide effect, % at 10 µM. 0.68% of 130,000 active. AID 775;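 active = inhibition above a set limit, placed 3 SD over the median of all compounds, cut at about 26% in these data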;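 also: 0% = nicotinamide-treated wells and 100% = cells grown without nicotinamide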
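Test system – modified budding yeast, DeaD strain · Compound – single dose 10 µM compound, 0.25% DMSO · Times – culture preincubation 4 h, compound exposure 48 h, both 30 °C · Detection – optical density (absorbance) at 615 nm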
Numbers without * were called inactive; ? = inconclusive; . = no result given. This is a sample that favours compounds with a hit; in the whole collection about 3.1% have one here.

SMILES	Yeast growth inh	INS promoter inh	Insulin prom up	RAM inhibit	Yeast life ext
O=C(c1sc(N2CCOCC2)nc1-c1ccccc1)N1CCCCC1	-17	-23	-0.25	1	1
CCCCNC(=O)/C(C#N)=c1\s/c(=C\c2ccccc2OC(F)F)c(=O)n1CCCOC	-19	.	4.5*	9.2*	21
COc1ccc(C(C#N)N2N=C(c3ccccc3)CC2c2ccccc2)cc1OC (configuration not stated)	-13	22	.	4	-8
COc1ccc(C2C(C(C)=O)=C(C)N=c3s/c(=C\c4cc(C)n(C)c4C)c(=O)n32)c(OC)c1 (configuration not stated)	-38	.	.	8.4*	-6
O=C(COc1ccccc1C(=O)O)Nc1ccc(SC(F)F)cc1	.	.	-0.46	1	.
CCN1C(=O)N[C@@H](CCc2ccccc2)[C@@H](C(=O)OC)[C@H]1C	.	.	-0.37	.	.
COCCn1c(C)cc(C(=O)COc2ncnc3ccc(Br)cc23)c1C	.	27	-0.21	3	.
O=Nc1c2nc3ccccc3n(O)c-2c2ccccc12	64*	.	-0.06	6	-6
CCN(CC)S(=O)(=O)c1ccc(C(=O)C(C#N)c2ccccn2)cc1 (configuration not stated)	-63	73*	0.81	1	-10
COc1ccc(NC(=O)/C=C/c2cc(OC)c(OC)c(OC)c2)cn1	.	-25	-0.63	9.0*	.
O=S(=O)(N/N=C\c1ccc(-c2ccccc2Cl)o1)c1ccccc1	-44	-63	.	10*	.
CCCNC(=O)OCCC12CC3CC(CC(C3)C1)C2	-44	69*	0.06	-1	20
O=[N+]([O-])c1cc2oc3c(c2c(C=NCc2ccccc2)c1O)CCCC3	7	31	-0.08	1	69*
COCCN=c1scc(-c2cccs2)n1/N=C/c1ccc(O)c(O)c1O	-35	.	-3.7	9.6*	-1
CCc1ccc(CN(C)C(=O)c2cc(COc3c(F)cccc3F)on2)cc1	.	.	0.28	9.4*	.
Cc1ccc(Cl)cc1NC(=S)N/N=C/c1cccc2ccccc12	.	.	-0.36	.	.
COc1ccc(CNC(=O)c2c(O)c3cccc4c3n(c2=O)CCC4)cc1OC	-52	0	1.1	3	34*
Cn1nnnc1SCCNCc1ccccc1F	29	38	.	0	-1
N#Cc1ccccc1OCC(=O)NC(=O)NCc1ccco1	.	.	-0.22	.	.
CCOc1ccc(N=C(NN)c2ccc3ccccc3n2)cc1	-18	-3	0.15	4	1
OCc1ccc(O)c2ncccc12	96*	-18	?	3	-21
O=C(O)C1=C[C@H](c2ccc(C(F)(F)F)cc2)C[C@H](OCc2ccc(CO)cc2)O1	.	.	0.81	0	.
O=C(N=Nc1ccc(NOC(=O)c2ccccc2Br)cc1)c1ccccc1O	.	.	0.08	11*	.
COc1cccc(C(=O)NCC(=O)OCC(=O)Nc2cc(OC)c([N+](=O)[O-])cc2C)c1	-6	.	0.94	1	-4
NS(=O)(=O)c1cccc(NC(=O)Cc2ccc(Cl)c(Cl)c2)c1	.	27	.	0	.
SMILES	Yeast growth inh	INS promoter inh	Insulin prom up	RAM inhibit	Yeast life ext
COc1cc(C(=O)NC(=S)NNC(=O)c2cnccn2)cc(OC)c1OC	88*	-40	-0.14	0	9
Cc1sc2c(c1C)CN(CCN1CCOCC1)CN2C(=O)c1ccccc1	.	50	-0.54	0	.
CCOc1ccc(CCNC(=O)Cn2cccc2C(=O)c2ccccc2C)cc1OCC	-20	-50	-1.3	-1	1
C/C(=N\NC(=O)c1nn(C)cc1Br)c1cccc(NC(=O)c2ccncc2)c1	-20	-75	0.07	1	-3
CCCCNC(=S)N(C)/N=C/c1sc(N2CCCCC2)nc1-c1cccs1	-20	-18	-0.02	9.9*	-5
COc1ccc(COc2cc(-c3cccc(OC)c3)nc3ccc(NC(=O)c4ccc(Cl)cc4)cc23)cc1	-42	20	-1.2	8.4*	3
O=C(C1=C[C@@H](c2ccc(Br)cc2)C[C@@H](OCc2ccc(CO)cc2)O1)N1CCOCC1	.	.	1.1	9.2*	.
COc1ccc(C2C3=C(N=C4SCC(=O)N42)c2ccccc2CC3)cc1 (configuration not stated)	2	71*	-1.9	1	-11
CC1CCN(Cc2c(C(=O)O)nnn2-c2nonc2N)CC1	.	.	0.19	2	.
O=S(=O)(Cc1ccccc1)Cc1cnc(Cl)s1	.	.	1	0	.
CCN(CC)S(=O)(=O)c1cc(NC(=O)COC(=O)CCC(=O)c2ccc(F)cc2)ccc1C	-37	-13	0.08	9.5*	1
